# Laboratory results as given in ChEMBL document CHEMBL1157379, “Transcriptional response of Candida parapsilosis following exposure to farnesol” (2007).
# Calls of active or inactive are those of the source. The rule behind the calls is not given here.
# Assays:
# Candida parapsilosis [1] = experiment: Effect on membrane lipid localization in ERG9 gene expression in Candida parapsilosis CLIB214 assessed as uniform staining at 50 uM after 1 hr by filipin staining; type: functional
# Outline: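 Cultures grown overnight in YPD at 30°C, diluted to A600 0.2, and given farnesol to 50 μM final (methanol for controls) after 4 h of growth. Cells collected 1 h later, PBS-washed, and stained 10 min at room temperature with 100 μg ml−1 filipin in water. Scored by fluorescence microscopy (excitation 360–370 nm, emission 420–460 nm) as bud-tip versus uniform sterol staining.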
# Candida parapsilosis [2] = experiment: Increase in ENA2 gene expression in Candida parapsilosis CLIB214 at 50 uM after 2 hrs by microarray based transcriptional profiling relative to control; type: functional
# Outline: (§1)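 Strain grown overnight in YPD at 30°C, diluted to A600 0.2 in YPD at 30°C; farnesol (40 mM methanol stock) added at 4 h (A600 0.8), final 50 μM; methanol-only control. Cells collected 2 h later for RNA. Labelled cDNA from 25 μg total RNA (Cy3/Cy5-dCTP) hybridized to 68-mer oligo arrays at 42°C ~16 h; six individual comparisons analysed statistically.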
# Candida parapsilosis [3] = experiment: Increase in CGD gene ortholog accession number orf19.3617 expression in Candida parapsilosis CLIB214 at 50 uM after 2 hrs by microarray based transcriptional profiling relative to control; type: functional
# Outline: (§2)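 Strain CLIB214 grown overnight in YPD at 30°C, diluted to A600 0.2 in fresh YPD at 30°C. After 4 h (A600 0.8), farnesol (40 mM methanol stock) added to 50 μM final, or an equal methanol volume as control; cells harvested 2 h later. RNA was accepted only with a 28S/18S ratio of 1.6–2.2. Cy3/Cy5-dCTP-labelled cDNA was made from 25 μg total RNA. Hybridisation was to duplicate-spotted 68-mer oligo arrays (3,849 genes) at 42°C for about 16 h. Six individual comparisons.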
# Candida parapsilosis [4] = experiment: Antifungal activity against Candida parapsilosis CLIB214 assessed as induction of cell death at 50 uM added 4 hrs after […] growth after 2 hrs by propidium iodide staining method; type: functional
# Outline: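 After 2 h exposure to 50 μM farnesol (methanol stock; methanol-only control), cells were washed twice in PBS and stained with propidium iodide at 10 μg ml−1 in PBS for 5 min. Dead-cell percentage was scored by fluorescence microscopy (Texas Red filter), counting at least 150 cells in each of three independent experiments.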
# Candida parapsilosis [5] = experiment: Increase in GenBank accession number NP_943633.1 expression in Candida parapsilosis CLIB214 at 50 uM after 2 hrs by microarray based transcriptional profiling relative to control; type: functional; outline: as §1
# Candida parapsilosis [6] = experiment: Decrease in CGD gene ortholog accession number orf19.6687 expression in Candida parapsilosis CLIB214 at 50 uM after 2 hrs by microarray based transcriptional profiling relative to control; type: functional; outline: as §2
# Candida parapsilosis [7] = experiment: Increase in RTA3 gene expression in Candida parapsilosis CLIB214 at 50 uM after 2 hrs by microarray based transcriptional profiling relative to control; type: functional; outline: as §1
# Candida parapsilosis [8] = experiment: Antifungal activity against Candida parapsilosis CLIB214 assessed as growth inhibition in presence of 10% fetal calf serum at 37 degC; type: functional, organism-based
# Outline: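 YPD cultures started at A600 0.2, supplemented with 10% (vol/vol) fetal calf serum, and grown at 30°C or 37°C. Farnesol added with the serum. Growth monitored by A600 or cell counting.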
compound,measurement,setting,value
CC(C)=CCC/C(C)=C/CC/C(C)=C/CO [FARNESOL],Activity,Candida parapsilosis [1],82%
same,fold change (FC),Candida parapsilosis [2],1.77
same,fold change (FC),Candida parapsilosis [3],1.55
same,Activity,Candida parapsilosis [4],20%
same,fold change (FC),Candida parapsilosis [5],2.81
same,fold change (FC),Candida parapsilosis [6],2.26
same,fold change (FC),Candida parapsilosis [7],1.67
same,Activity,Candida parapsilosis [8],inactive
